# Experimental data taken from the RNAGym collection of RNA variant scans (doi:10.1126/science.aae0568).
# This sample holds only a part of the variants without activity.
# B1: tRNA (parent)
# chain: GUUCCGUUGGCGUAAUGGUAACGCGUCUCCCUCCUAAGGAGAAGACUGCGGGUUCGAGUCCCGUACGGAACG
# Variants of: B1
# Experiment: yeast fitness relative to wild type (ratio to wild type); higher = fitter; tRNA-Arg(CCU), competitive growth, 37 C, YPD
# Summary of the method: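 Amplicons of the tRNA-Arg(CCU) gene were sequenced, 100-nucleotide paired-end, from the start population and from each end population of a pooled yeast competition. The competition, in six parallel replicates, lasted 24 hours in YPD at 37°C. Fitness relative to wild type was calculated from changes in genotype frequencies. Genotypes had to have ≥ 100 starting reads, and estimates < 0.5 were set to 0.5.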
row,Variant,yeast fitness
1,C5G G9C C30G,≤ 0.5
2,C5G G25A C34G A42U G50C U54C A70C,≤ 0.5
3,C5G C29U A43C U54G C60G C62U,≤ 0.5
4,C5G C34G C62A G63A,≤ 0.5
5,C5G G17C A20C A21U C27U C33G G67A,0.595
6,C5G G10C A15C C34U C55A,≤ 0.5
7,C5G C55U G68C,0.506
8,C5G G17C A70U,≤ 0.5
9,C5G C49U C61G,0.534
10,C5G G17C C46U G68A,≤ 0.5
11,C5G C31U A36C G38A G50A,≤ 0.5
12,C5G C34G,0.62
13,C5G C34U,0.599
14,C5G C29G G52A G67A,≤ 0.5
15,C5G G9A C31G,0.767
16,C5G U7A C22U C30A C49G C55U,0.552
17,C5G U7A C27A C29A,≤ 0.5
18,C5G G48A C49G,0.658
19,C5G G39A U47G C49G C66U A69C,0.57
20,C5G U7G C61U,0.649
21,C5G G25A C61U,0.716
22,C5G C62G,0.791
23,C5G G10A G52A A70G,0.564
24,C5G G17A A40C,0.651

row,Variant,yeast fitness
1,C5G G9C U28C C55U,≤ 0.5
2,C5G G25A C46U G50C,0.593
3,C5G G18C C62A,≤ 0.5
4,C5G G23A,0.668
5,C5G U7G A36U G41A C49G,≤ 0.5
6,C5G C46G A69U,0.712
7,C5G G41C U54A,≤ 0.5
8,C5G C46U G51A U54G,0.571
9,C5G G10C C30U G39C C55G,≤ 0.5
10,C5G G6A C29U C33G G38A G67U,≤ 0.5
11,C5G G10C A37U G38A,≤ 0.5
12,C5G G18C C60G,≤ 0.5
13,C5G C31U A36C G38A U54A,≤ 0.5
14,C5G G50A C55G A65C,0.551
15,C5G C30U A42G,0.57
16,C5G G6C C30G C33U A45U,≤ 0.5
17,C5G C60G,0.581
18,C5G C60A,0.663
19,C5G C66G G68C,≤ 0.5
20,C5G G10C C22A U32C,≤ 0.5
21,C5G G6C U64C,0.586
22,C5G C55G U59C C60U G67U,≤ 0.5
23,C5G G25A C46U G50C C66U,≤ 0.5
24,C5G G17C C60U,0.686

row,Variant,yeast fitness
1,C5G G18C G56C,≤ 0.5
2,C5G G39C,0.675
3,C5G G51C U54A,≤ 0.5
4,C5G C29G A36U,≤ 0.5
5,C5G C34U C46A C62U,≤ 0.5
6,C5G U8A A14G,≤ 0.5
7,C5G G44C,0.688
8,C5G G12A G25A,0.783
9,C5G C29G,0.779
10,C5G C29U,0.793
11,C5G G25A A45C,0.705
12,C5G G10A C11G U16G C33G C61A,≤ 0.5
13,C5G G10A C29G,≤ 0.5
14,C5G G6C A37G G51C A57G,≤ 0.5
15,C5G G23A A69C,≤ 0.5
16,C5G C29A U32G,≤ 0.5
17,C5G G48C C49U,0.622
18,C5G C30A A42C,≤ 0.5
19,C5G G12A A36U A42U U59C,≤ 0.5
20,C5G C29U G39A,0.671
21,C5G G23A C61G,≤ 0.5
22,C5G G23A C61A,0.529
23,C5G C49G G63A,0.57
24,C5G G23A G25C C49U,0.544

row,Variant,yeast fitness
1,C5G G44C C49G A69U,≤ 0.5
2,C5G G17A G38A A40G A69U,≤ 0.5
3,C5G C60G A70C,0.509
4,C5G G41C C49U,0.543
5,C5G G38C A69U,≤ 0.5
6,C5G C34A A37U G44A G51A C55A,0.654
7,C5G G17C G25A A40C G68A,≤ 0.5
8,C5G G25A C62G,0.648
9,C5G G12U A45U A57U,≤ 0.5
10,C5G G12A U47C C62A,≤ 0.5
11,C5G C30G G52C,0.519
12,C5G C30G G52A,0.523
13,C5G G10C U13G A37C,0.508
14,C5G G9C A42G U54C U59C,≤ 0.5
15,C5G G10C U13G C31G U59A,≤ 0.5
16,C5G G17A C34A G39C A40C G56C C61G C62G G68C,≤ 0.5
17,C5G G6A G25A,0.675
18,C5G C33U A57G,≤ 0.5
19,C5G C46G A65C,0.668
20,C5G G10C C31U A70G,≤ 0.5
21,C5G G9C A20U A21G C24G C27G A43G,≤ 0.5
22,C5G C33G C55U,0.875
23,C5G C33U G56C,0.575
24,C5G C31A A37C G48A G58C,0.565

row,Variant,yeast fitness
1,C5G G17C U47A C55A G68A,0.562
2,C5G C33G G67A,≤ 0.5
3,C5G G6C C33A A40U A70C,≤ 0.5
4,C5G G23A C34A,0.723
5,C5G G39A U47G C49G A69C,0.764
6,C5G G52A A65G A70U,≤ 0.5
7,C5G G25A U59G,0.631
8,C5G C34U C55G A70G,≤ 0.5
9,C5G G9C A20G A21C U59C,≤ 0.5
10,C5G G10A A40G A70G,≤ 0.5
11,C5G G44C U64C,0.586
12,C5G G12C G18A C24U C29U A36G A45C A69C,≤ 0.5
13,C5G G10C U47A A70G,≤ 0.5
14,C5G C31A G67C,0.62
15,C5G G12A A36U A42U U59C A65C,≤ 0.5
16,C5G C29U A70C,0.527
17,C5G G18A C55A C61U,≤ 0.5
18,C5G G38A U59C,≤ 0.5
19,C5G G17A A37C A65C,0.588
20,C5G G18C C31A,≤ 0.5
21,C5G C49U G58C,0.622
22,C5G C33A,0.616
23,C5G C33U,0.673
24,C5G U7C C11G A43G A65U,≤ 0.5

row,Variant,yeast fitness
1,C5G G9C C33G A45G C55G G56C,≤ 0.5
2,C5G G25C C29G A65U,≤ 0.5
3,C5G G58A G67C,0.687
4,C5G G56A G58C,0.756
5,C5G C30U,0.799
6,C5G G23C C33U A43C U64A,≤ 0.5
7,C5G G18A A20U C55G,≤ 0.5
8,C5G U7G U13A C30A A43C U53C,0.876
9,C5G C46U,0.88
10,C5G C46A,0.917
11,C5G C62U C66G,0.641
12,C5G G25A C34A C49G G50A,≤ 0.5
13,C5G G48C G56A,0.544
14,C5G G56A C62G,0.543
15,C5G C55G A70U,≤ 0.5
16,C5G U7G G38A A40C G56A C60U C61G,≤ 0.5
17,C5G G9A A20G,0.553
18,C5G G9A A43G G48C A69C,≤ 0.5
19,C5G G25A G68C,0.69
20,C5G G6A U53G A57C,≤ 0.5
21,C5G C61G A65U,≤ 0.5
22,C5G C55U G67A,0.598
23,C5G G10A C11G U16G C33G U59C,≤ 0.5
24,C5G G67C,0.99

row,Variant,yeast fitness
1,C5G G67A,0.86
2,C5G G56C,0.662
3,C5G C29U A37G C66U,0.536
4,C5G G10A C11G U16G,≤ 0.5
5,C5G U7C C24G A43C,0.629
6,C5G G39A C46U G67A,≤ 0.5
7,C5G C30U C31G C61A A69U,≤ 0.5
8,C5G G6C C46A,≤ 0.5
9,C5G G25A U47C,0.781
10,C5G G48A C49U A57G,0.624
11,C5G G6C G67A,≤ 0.5
12,C5G G52A,0.806
13,C5G C29A U59A,≤ 0.5
14,C5G U7A A20C,0.694
15,C5G G12A C46U G52C,0.61
16,C5G G10C,0.651
17,C5G G18A,0.713
18,C5G G18C,0.733
19,C5G G6C U26G C61U,0.59
20,C5G G51A G52A,≤ 0.5
21,C5G G10A G52A,0.741
22,C5G G10A C11G U16G C33G A65G,≤ 0.5
23,C5G G17C U47A C55A,0.516
